Source: ChEMBL document CHEMBL1152715, “13-Methyl-substituted des-C,D analogs of (20S)-1alpha,25-dihydroxy-2-methylene-19-norvitamin D3 (2MD): synthesis and biological evaluation” (Bioorg Med Chem, 2009)

Legend:
Vitamin D3 receptor [1] = molecular target: T1, Vitamin D3 receptor (Rattus norvegicus, UniProt P13053); experiment: Displacement of [3H]1-alpha,25-(OH)2D3 from rat recombinant full length VDR
T1 sequence (P13053 whole entry): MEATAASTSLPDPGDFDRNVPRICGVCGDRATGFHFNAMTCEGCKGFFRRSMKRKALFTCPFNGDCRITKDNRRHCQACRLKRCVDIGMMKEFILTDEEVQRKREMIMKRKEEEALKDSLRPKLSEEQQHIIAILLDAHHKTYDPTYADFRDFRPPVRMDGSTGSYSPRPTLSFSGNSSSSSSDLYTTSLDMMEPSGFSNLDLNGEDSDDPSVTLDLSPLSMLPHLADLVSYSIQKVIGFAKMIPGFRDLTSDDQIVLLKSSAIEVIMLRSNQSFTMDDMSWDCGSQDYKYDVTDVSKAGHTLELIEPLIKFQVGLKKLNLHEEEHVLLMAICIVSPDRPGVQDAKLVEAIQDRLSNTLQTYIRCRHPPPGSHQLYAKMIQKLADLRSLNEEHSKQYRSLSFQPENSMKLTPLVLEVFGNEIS
Procedure, shortened: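 It was incubated overnight on ice with 1 nM (final) [3H]1α,25-(OH)2D3 plus unlabeled competitor, ethanol <10%. Bound ligand was collected on hydroxylapatite, washed and scintillation counted. […] Runs were in duplicate.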

HL-60 [2] = experiment: Ratio of EC50 of drug to EC50 of 1-alpha,25-(OH)2D3 for induction of cell differentiation of human HL60 cells to monocytes by NBT reduction assay
HL-60 [3] = experiment: Induction of cell differentiation of human HL60 cells to monocytes by NBT reduction assay; assay type: functional, cell-based
Vitamin D3 receptor [4] = molecular target: T1, Vitamin D3 receptor; experiment: Activity at VDR in rat ROS 17/2.8 cells assessed as transcriptional activation of 24-hydroxylase gene promoter after 16 hrs by luciferase reporter gene assay; assay type: cell-based
Procedure, shortened: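 ROS 17/2.8 rat osteosarcoma cells stably transfected with a 24-hydroxylase promoter–luciferase reporter were dosed over a concentration range and harvested 16 h later. Luciferase was read on a luminometer.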

Rattus norvegicus [5] = experiment: Effect on bone calcium mobilization in vitamin D-deficient weanling rat assessed as increase in serum calcium level at 165 ug/kg, ip administered as 7 consecutive daily doses measured 24 hrs after last dose relative to untreated control; assay type: functional
Procedure, shortened: (§1)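 Weanling male rats were fed a 0.47% Ca diet for 1 week, then a 0.02% Ca diet for 3 weeks. In the final week they received daily intraperitoneal doses for 7 days in 0.1 mL propylene glycol/ethanol (95:5); controls got vehicle. There were 5–6 rats per group. Serum Ca and the intestinal serosal/mucosal Ca ratio were compared with vehicle.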

Rattus norvegicus [6] = experiment: Effect on calcium transport in vitamin D-deficient weanling rat intestine assessed as increase in ratio of serosal to mucosal calcium level at 165 ug/kg, ip administered as 7 consecutive daily doses measured 24 hrs after last dose; assay type: functional; procedure, shortened: as §1
Rattus norvegicus [7] = experiment: Effect on calcium transport in vitamin D-deficient weanling rat intestine assessed as increase in ratio of serosal to mucosal calcium level at 5.5 ug/kg, ip administered as 7 consecutive daily doses measured 24 hrs after last dose; assay type: functional; procedure, shortened: as §1
Rattus norvegicus [8] = experiment: Effect on bone calcium mobilization in vitamin D-deficient weanling rat assessed as increase in serum calcium level at 55 ug/kg, ip administered as 7 consecutive daily doses measured 24 hrs after last dose relative to untreated control; assay type: functional; procedure, shortened: as §1
Rattus norvegicus [9] = experiment: Effect on bone calcium mobilization in vitamin D-deficient weanling rat assessed as increase in serum calcium level at 5.5 ug/kg, ip administered as 7 consecutive daily doses measured 24 hrs after last dose relative to untreated control; assay type: functional; procedure, shortened: as §1
Rattus norvegicus [10] = experiment: Effect on calcium transport in vitamin D-deficient weanling rat intestine assessed as increase in ratio of serosal to mucosal calcium level at 55 ug/kg, ip administered as 7 consecutive daily doses measured 24 hrs after last dose; assay type: functional; procedure, shortened: as §1
Rattus norvegicus [11] = experiment: Effect on bone calcium mobilization in vitamin D-deficient weanling rat assessed as increase in serum calcium level at 1.9 ug/kg, ip administered as 7 consecutive daily doses measured 24 hrs after last dose relative to untreated control; assay type: functional; procedure, shortened: as §1
Rattus norvegicus [12] = experiment: Effect on bone calcium mobilization in vitamin D-deficient weanling rat assessed as increase in serum calcium level at 22.8 ug/kg, ip administered as 7 consecutive daily doses measured 24 hrs after last dose relative to untreated control; assay type: functional; procedure, shortened: as §1
Rattus norvegicus [13] = experiment: Effect on bone calcium mobilization in vitamin D-deficient weanling rat assessed as increase in serum calcium level at 5.7 ug/kg, ip administered as 7 consecutive daily doses measured 24 hrs after last dose relative to untreated control; assay type: functional; procedure, shortened: as §1

| SMILES | Ki (Vitamin D3 receptor [1]) | Ratio EC50 (HL-60 [2]) | EC50 (HL-60 [3]) | EC50 (Vitamin D3 receptor [4]) | fold change (FC) (Rattus norvegicus [5]) | Ratio (Rattus norvegicus [6]) | Ratio (Rattus norvegicus [7]) | fold change (FC) (Rattus norvegicus [8]) | fold change (FC) (Rattus norvegicus [9]) | Ratio (Rattus norvegicus [10]) | fold change (FC) (Rattus norvegicus [11]) | fold change (FC) (Rattus norvegicus [12]) | fold change (FC) (Rattus norvegicus [13]) |
| --- | --- | --- | --- | --- | --- | --- | --- | --- | --- | --- | --- | --- | --- |
| C=C1[C@H](O)CC(=C/C=C\C/C(C)=C/[C@@H](C)CCCC(C)(C)O)C[C@H]1O | > 1000 nM | >333 | > 1000 nM | > 100 nM |  |  |  |  |  |  |  |  |  |
| C=C1[C@H](O)CC(=C/C=C/C[C@@H](C)C[C@@H](C)CCCC(C)(C)O)C[C@H]1O | 10 nM | 100 | 300 nM | 90 nM | -0.1 | -0.9 | 0.4 | -0.2 | -0.2 | -0.5 |  |  |  |
| C=C1[C@H](O)CC(=C/C=C/CCC[C@@H](C)CCCC(C)(C)O)C[C@H]1O | 50 nM | 100 | 300 nM | 50 nM |  |  |  |  |  |  | -0.2 | 0.2 | 0.1 |
| C=C1[C@H](O)CC(=C/C=C/C[C@H](C)C[C@@H](C)CCCC(C)(C)O)C[C@H]1O | 30 nM | 2 | 6 nM | 3 nM |  |  |  |  |  |  |  |  |  |
| C=C1[C@H](O)CC(=C/C=C/C/C(C)=C/[C@@H](C)CCCC(C)(C)O)C[C@H]1O | 60 nM | >333 | > 1000 nM | > 100 nM |  |  |  |  |  |  |  |  |  |
